Measurements from ChEMBL document CHEMBL3804828, “2,4,6-Triaminopyrimidine as a Novel Hinge Binder in a Series of PI3Kδ Selective Inhibitors” (J Med Chem, 2016).

Assays:
[1] = biological target: PI3-kinase p110-delta/p85-alpha (Homo sapiens, UniProt O00329); test: Inhibition human full length PI3Kdelta catalytic subunit/p85alpha assessed as formation of PIP3 after 30 mins by europium labeled GRP-based TR-FRET assay; assay type: protein-complex assay
[2] = species: Homo sapiens; test: Selectivity ratio of IC50 for human full length PI3Kalpha catalytic subunit/p85alpha to IC50 for human full length PI3Kdelta catalytic subunit/p85alpha
Summary of the method: (§1)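 Ratio calculated from the isoform-specific PI3K IC50 values, with enzyme assays run in quadruplicate.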

[3] = species: Homo sapiens; test: Selectivity ratio of IC50 for human recombinant PI3Kbeta to IC50 for human full length PI3Kdelta catalytic subunit/p85alpha; summary of the method: as §1
[4] = species: Homo sapiens; test: Selectivity ratio of IC50 for human full length PI3Kgamma to IC50 for human full length PI3Kdelta catalytic subunit/p85alpha; summary of the method: as §1
[5] = Clearance in human hepatocytes at 1 uM by LC/MS/MS analysis; assay type: ADME, cell-based, Hepatocyte
Summary of the method: (§2)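 Human hepatocytes, incubated with and without the aldehyde oxidase inhibitor raloxifene; predicted clearance calculated from turnover.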

[6] = test system: Hepatocyte; test: Clearance in human hepatocytes at 1 uM by LC/MS/MS in presence of aldehyde oxidase inhibitor raloxifene; assay type: ADME, cell-based; summary of the method: as §2

Chain of PI3-kinase p110-delta/p85-alpha (P27986 whole entry): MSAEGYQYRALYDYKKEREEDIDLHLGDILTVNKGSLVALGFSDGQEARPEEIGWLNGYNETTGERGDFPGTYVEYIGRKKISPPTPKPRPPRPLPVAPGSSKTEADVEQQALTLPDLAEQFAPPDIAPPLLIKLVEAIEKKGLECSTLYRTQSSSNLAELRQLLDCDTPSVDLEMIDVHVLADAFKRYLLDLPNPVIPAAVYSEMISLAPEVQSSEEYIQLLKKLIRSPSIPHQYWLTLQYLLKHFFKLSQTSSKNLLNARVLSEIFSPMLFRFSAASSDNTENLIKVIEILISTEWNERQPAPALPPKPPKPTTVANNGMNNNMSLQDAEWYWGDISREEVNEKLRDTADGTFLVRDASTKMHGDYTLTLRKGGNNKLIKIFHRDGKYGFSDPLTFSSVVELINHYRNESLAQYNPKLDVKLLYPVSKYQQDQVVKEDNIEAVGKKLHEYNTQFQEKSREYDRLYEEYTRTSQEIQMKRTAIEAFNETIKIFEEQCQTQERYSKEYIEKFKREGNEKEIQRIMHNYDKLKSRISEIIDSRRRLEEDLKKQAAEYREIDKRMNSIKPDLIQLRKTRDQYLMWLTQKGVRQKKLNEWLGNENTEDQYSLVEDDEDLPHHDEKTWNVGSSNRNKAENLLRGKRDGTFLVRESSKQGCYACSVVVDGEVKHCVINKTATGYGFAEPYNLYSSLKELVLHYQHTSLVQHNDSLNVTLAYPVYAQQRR
Chain of PI3-kinase p110-delta/p85-alpha (O00329 whole entry): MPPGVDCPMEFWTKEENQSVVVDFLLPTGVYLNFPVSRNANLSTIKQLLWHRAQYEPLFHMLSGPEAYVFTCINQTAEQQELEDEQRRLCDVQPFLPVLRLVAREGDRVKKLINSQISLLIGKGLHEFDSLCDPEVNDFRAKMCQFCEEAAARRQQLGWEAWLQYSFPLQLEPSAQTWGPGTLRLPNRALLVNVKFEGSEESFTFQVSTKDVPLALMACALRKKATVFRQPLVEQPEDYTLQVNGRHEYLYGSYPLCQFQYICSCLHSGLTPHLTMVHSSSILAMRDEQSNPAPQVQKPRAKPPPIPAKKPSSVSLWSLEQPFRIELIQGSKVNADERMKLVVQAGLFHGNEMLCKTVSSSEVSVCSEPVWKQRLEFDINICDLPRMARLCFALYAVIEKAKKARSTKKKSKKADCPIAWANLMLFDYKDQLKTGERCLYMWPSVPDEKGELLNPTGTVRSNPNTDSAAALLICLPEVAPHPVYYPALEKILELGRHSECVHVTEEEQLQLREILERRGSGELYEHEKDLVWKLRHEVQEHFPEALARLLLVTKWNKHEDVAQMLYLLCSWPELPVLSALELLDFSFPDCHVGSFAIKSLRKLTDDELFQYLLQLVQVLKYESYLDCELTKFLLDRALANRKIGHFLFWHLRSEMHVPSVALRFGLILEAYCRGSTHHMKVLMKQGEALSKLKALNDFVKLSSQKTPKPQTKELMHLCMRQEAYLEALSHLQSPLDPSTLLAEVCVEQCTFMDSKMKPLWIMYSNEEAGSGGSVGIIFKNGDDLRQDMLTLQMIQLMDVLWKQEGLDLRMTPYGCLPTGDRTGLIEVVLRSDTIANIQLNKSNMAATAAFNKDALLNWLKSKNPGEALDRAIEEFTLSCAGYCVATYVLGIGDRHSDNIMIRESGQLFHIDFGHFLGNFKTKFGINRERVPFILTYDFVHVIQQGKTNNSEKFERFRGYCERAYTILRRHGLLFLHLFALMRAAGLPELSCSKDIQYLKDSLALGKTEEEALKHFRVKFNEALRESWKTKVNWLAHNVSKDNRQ

SMILES | IC50 [1] [nM] | Ratio IC50 [2] | Ratio IC50 [3] | Ratio IC50 [4] | CLhep predicted at 1 µM [5] [mL/min/kg] | CLH [6] [mL/min/kg]
C[C@H](Nc1nc(N)ncc1C#N)c1nc2cccc(Cl)c2c(=O)n1-c1ccccc1 | 2.5 | 530 | 170 | 15 | – | –
COc1cccc(-n2c([C@H](C)Nc3nc(N)nc(N)c3C#N)nc3cccc(Cl)c3c2=O)c1 | 0.9 | 1100 | 330 | 70 | – | –
C[C@H](Nc1ncnc(N)c1C(N)=O)c1nc2cccc(Cl)c2c(=O)n1-c1ccccc1 | 11 | 860 | 310 | 310 | 4.5 | 1.3
C[C@H](Nc1nc(N)nc(N)c1C#N)c1nc2ccc(F)cc2c(=O)n1-c1cc(F)cc(F)c1 | 4.8 | 600 | 520 | 160 | 4.83 | –
C[C@H](Nc1nc(N)nc(N)c1C#N)c1nc2cccc(Cl)c2c(=O)n1-c1cc(Cl)cc(C(F)F)c1 | 1.5 | 850 | 220 | 220 | – | –
C[C@H](Nc1nc(N)nc(N)c1C#N)c1nc2cccc(Cl)c2c(=O)n1-c1cc(F)cc(F)c1 | 0.47 | 2600 | 520 | 110 | 13.5 | –
C[C@H](Nc1nc(N)nc(N)c1C#N)c1nc2cccc(Cl)c2c(=O)n1-c1cccc(C#N)c1 | 1.9 | 1700 | 340 | 90 | – | –
C[C@H](Nc1nc(N)nc(N)c1Cl)c1nc2cccc(Cl)c2c(=O)n1-c1ccccc1 | 0.9 | 2700 | 370 | 200 | 10.8 | –
C[C@H](Nc1ccnc(N)c1C#N)c1nc2cccc(Cl)c2c(=O)n1-c1ccccc1 | 30 | > 340 | > 340 | > 340 | – | –
C[C@H](Nc1cc(N)ncn1)c1nc2cccc(Cl)c2c(=O)n1-c1ccccc1 | 99 | > 100 | > 100 | > 100 | – | –
C[C@H](Nc1ncnc(N)c1C#Cc1cccnn1)c1nc2cccc(Cl)c2c(=O)n1-c1ccccc1 | 240 | > 42 | 30 | > 42 | – | –
C[C@H](Nc1ncncc1C#N)c1nc2cccc(Cl)c2c(=O)n1-c1ccccc1 | 8 | 1200 | 460 | 370 | – | –
C[C@H](Nc1nc(N)nc(Cl)c1C#N)c1nc2cccc(Cl)c2c(=O)n1-c1ccccc1 | 1 | 530 | 100 | 25 | 13.7 | –
C[C@H](Nc1nc(N)nc(N)c1C#N)c1nc2cccc(Cl)c2c(=O)n1-c1cc(C#N)cc(C#N)c1 | 150 | > 68 | > 68 | > 68 | – | –
C[C@H](Nc1nc(N)nc(N)c1C#N)c1nc2c(F)cccc2c(=O)n1-c1cc(F)cc(F)c1 | 3.5 | 810 | 920 | 130 | 8.83 | –
C[C@H](Nc1nc(N)nc(N)c1C#N)c1nc2cccc(Cl)c2c(=O)n1-c1cccc(C(F)(F)F)c1 | 3.6 | 1100 | 230 | 57 | – | –
C#Cc1c(N)ncnc1N[C@@H](C)c1nc2cccc(Cl)c2c(=O)n1-c1ccccc1 | 0.1 | 9700 | 490 | 1900 | 11 | –
COc1c(N)ncnc1N[C@@H](C)c1nc2cccc(Cl)c2c(=O)n1-c1ccccc1 | 39 | > 251 | > 251 | > 251 | – | –

SMILES | IC50 [1] [nM] | Ratio IC50 [2] | Ratio IC50 [3] | Ratio IC50 [4] | CLhep predicted at 1 µM [5] [mL/min/kg] | CLH [6] [mL/min/kg]
C[C@H](Nc1nc(N)nc(N)c1C#N)c1nc2ccccc2c(=O)n1-c1cc(F)cc(F)c1 | 15 | 530 | 290 | 75 | 2.83 | –
C[C@H](Nc1nc(N)nc(N)c1C#N)c1nc2cccc(Cl)c2c(=O)n1-c1cccc(C(F)F)c1 | 0.54 | 1800 | 190 | 210 | – | –
C[C@H](Nc1nc(N)nc(N)c1C#N)c1nc2cccc(Cl)c2c(=O)n1-c1cccc(Cl)c1 | 0.45 | 530 | 140 | 70 | – | –
C[C@H](Nc1ncnc(N)c1C#Cc1cn[nH]c1)c1nc2cccc(Cl)c2c(=O)n1-c1ccccc1 | 0.3 | 1500 | 260 | 230 | – | –
C[C@H](Nc1ncnc(N)c1C#Cc1ccccc1)c1nc2cccc(Cl)c2c(=O)n1-c1ccccc1 | 0.3 | 1600 | 120 | 320 | – | –
Cc1nc(N)nc(N[C@@H](C)c2nc3cccc(Cl)c3c(=O)n2-c2ccccc2)c1C#N | 0.13 | 1900 | 100 | 40 | 17.5 | –
C[C@H](Nc1nc(N)nc(N)c1C#N)c1nc2ccc(F)c(Cl)c2c(=O)n1-c1cc(F)cc(F)c1 | 2.9 | 780 | 470 | 74 | 6.5 | –
C[C@H](Nc1nc(N)nc(N)c1C#N)c1nc2cccc(Cl)c2c(=O)n1-c1cccc(F)c1 | 0.15 | 3100 | 550 | 90 | – | –
C[C@H](Nc1ncnc(N)c1C#Cc1cccnc1)c1nc2cccc(Cl)c2c(=O)n1-c1ccccc1 | 0.5 | 620 | 240 | 100 | – | –
C[C@H](Nc1ncnc(N)c1C(F)(F)F)c1nc2cccc(Cl)c2c(=O)n1-c1ccccc1 | 1.8 | 1200 | 340 | 560 | 9.83 | 2
C[C@H](Nc1nc(N)nc(N)c1C#N)c1nc2cccc(Cl)c2c(=O)n1-c1ccc(F)cc1 | 2 | 64 | 4 | 2 | – | –
C[C@H](Nc1nc(N)nc(N)c1C#N)c1nc2cccc(Cl)c2c(=O)n1-c1ccccc1 | 0.1 | 2200 | 80 | 60 | 3.5 | 1.7
C[C@H](Nc1nc(N)nc(N)c1C#N)c1nc2cccc(Cl)c2c(=O)n1-c1cccc(CC(F)F)c1 | 1.6 | 1400 | 230 | 120 | – | –
C[C@H](Nc1nc(N)nc(N)c1C#N)c1nc2c(C#N)cccc2c(=O)n1-c1cc(F)cc(F)c1 | 5.9 | 1700 | 1200 | 800 | 8.33 | –
C[C@H](Nc1nc(Cl)nc(N)c1C#N)c1nc2cccc(Cl)c2c(=O)n1-c1ccccc1 | 4.3 | 720 | 180 | 37 | 9.83 | –
C[C@H](Nc1ccncn1)c1nc2cccc(Cl)c2c(=O)n1-c1ccccc1 | 1700 | > 6 | > 6 | > 6 | – | –
[2H]c1nc(N)c(C#N)c(N[C@@H](C)c2nc3cccc(Cl)c3c(=O)n2-c2ccccc2)n1 | 1.2 | – | – | – | 8.33 | 1.7
C[C@H](Nc1ncnc(N)c1C#Cc1cnccn1)c1nc2cccc(Cl)c2c(=O)n1-c1ccccc1 | 0.4 | 3200 | 52 | 512 | – | –
